Assay results published in ChEMBL document CHEMBL3774319, “Novel indole sulfides as potent HIV-1 NNRTIs” (Bioorg Med Chem Lett, 2016).
pIC50: −log10 of the molar value.

Key:
[1] = Cytotoxicity against HEK293T cells by MTT assay; assay type: cell-based, HEK-293T; settings: human
Procedure, shortened: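 HEK293T cells read out with a tetrazolium-based colorimetric assay to give toxicity values.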

[2] = test system: Human immunodeficiency virus 1; assay: Antiretroviral activity against HIV-1 infected in HEK293T cells assessed as inhibition of viral replication by single-cycle assay; assay type: functional, organism-based; settings: Human immunodeficiency virus 1, HEK-293T
Procedure, shortened: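 In vitro single-cycle, non-replicative phenotypic anti-HIV-1 assay; IC50 values derived from it.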

[3] = Stability in ethanol solution containing sulfuric acid assessed as compound degradation at 0.10 mmol measured within 2 hrs by HPLC method; assay type: physicochemical

Row | pIC50 [2] | Stability [3] | Structure (SMILES) | CC50 [1] [µM]
1 | 7.38 | – | CCOC(=O)c1[nH]c2ccc(Cl)cc2c1C(SC)c1cccc(Cl)c1 (racemic) | 28.6
2 | 7.70 | – | CCOC(=O)c1[nH]c2ccc(Cl)cc2c1C(OC)c1cccc(Br)c1 (racemic) | 26.4
3 | 5.00 | – | CSC(c1ccccc1)c1c[nH]c2ccc(Cl)cc12 (racemic) | 52.7
4 | 7.42 | Stable | CCOC(=O)c1[nH]c2ccc(Cl)cc2c1C(SC)c1cccc(C)c1 (racemic) | 29.6
5 | 5.92 | – | CCOC(=O)c1[nH]c2ccc(Cl)cc2c1N(CC)c1ccccc1 | 22.8
6 | 7.48 | – | CCOC(=O)c1[nH]c2ccc(Cl)cc2c1C(OC)c1cccc(Cl)c1 (racemic) | 26.8
7 | 7.22 | – | CCOC(=O)c1[nH]c2ccc(Cl)cc2c1C(SC)c1cc(C)cc(C)c1 (racemic) | 32
8 | 7.70 | Unstable | CCOC(=O)c1[nH]c2ccc(Cl)cc2c1C(OC)c1cccc(C)c1 (racemic) | 27.4
9 | 7.41 | – | CCOC(=O)c1[nH]c2ccc(Cl)cc2c1C(SC)c1ccccc1 (racemic) | 26.1
